The target in series [1] is T1, Soluble guanylate cyclase alpha1/beta1 complex (Homo sapiens) (UniProt Q02153+Q02108). The series is described as follows: Activation of human recombinant sGC subunit alpha-1/beta-1 using GTP as substrate assessed as cGMP production measured per ng of protein at 100 uM treated prior to DEA/NO addition measured after 2 mins by radioimmunoassay in presence of Mg2+. It counts as protein-complex assay.

Series [2] deals with T1, Soluble guanylate cyclase alpha1/beta1 complex (Homo sapiens). The series is described as follows: Binding affinity to full-length human recombinant sGC subunit alpha-1/beta-1 at 100 uM after 30 seconds by SPR analysis. It counts as protein-complex assay. Put shortly: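 Compounds at 100 μM in running buffer (10 mM HEPES pH 7.4, 150 mM NaCl, 3 mM EDTA, 0.05% P20, 1 mM DTT, 10 mM MgCl2, 5% DMSO), 25 °C. Injection and dissociation 30 s each, triplicate.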
On the technique in general: SPR reads the build-up and loss of mass on a sensor chip optically.

The target is the same in series [3]. The series is described as follows: Binding affinity to sGC subunit alpha-1/beta-1 catalytic domain (unknown origin) assessed as occupancy relative to control. Type of series: protein-complex assay. Put shortly: (§1)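 Compounds at 100 μM in DMSO-containing running buffer, 25 °C. Injection and dissociation 30 s each, triplicate. Responses double-referenced, DMSO-corrected, control subtracted; occupancy is the fraction of immobilised sites bound, assuming 1:1 stoichiometry.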

For series [4] the target is unchanged. The series is described as follows: Binding affinity to sGC subunit alpha-1/beta-1 catalytic domain (unknown origin) at 100 uM after 30 seconds by SPR analysis. Type of series: protein-complex assay. The gist of the method: as §1
The nature of series [5]: Solubility of the compound in assay buffer in presence of 5% DMSO. Type of series: physicochemical.

Calls of active or inactive are those of the source. No cut-off for these calls is given here.

Consider `Cc1ccc(Cn2nc(-c3nc(CN)no3)c3ccccc32)cc1`, for which the Activity in series [1] stood at 14.3 pmol. In series [2], the outcome was Active. Further, in series [3], the Occ amounted to 90%.
With `COc1ccc(Cn2nc(-c3nc(CN)no3)c3ccccc32)cc1`, in series [1], the Activity was 2.33 pmol. The outcome in series [2] and in series [4] was inactive. Moreover, the Occ in series [3] turned out to be 21%.
On to `Cc1ccccc1Cn1nc(-c2nc(CN)no2)c2ccccc21`, for which the Activity in series [1] is 3.22 pmol. Moreover, the outcome in series [2] was Active. Also, the Occ in series [3] was determined as 101%.
Regarding `NCc1noc(-c2c3ccccc3nn2CCn2ccnc2)n1`, the Activity in series [1] turned out to be 2.72 pmol. In series [3], the Occ turned out to be 28%.
On to `Nc1nc(-c2nn(Cc3ccccc3F)c3ncccc23)ncc1C1CC1`, for which, in series [5], the solubility entry is reported as “Insoluble”.
`CC(=O)n1nc(-c2nc(CN)no2)c2ccccc21`: the Activity in series [1] was 4.05 pmol. In addition, the Occ in series [3] worked out at 20%.
For `Cc1oncc1Cn1nc(-c2nc(CN)no2)c2ccccc21`, the Activity in series [1] was 9.09 pmol. In series [2], the outcome was Active. Besides, the Occ in series [3] worked out at 34%.
As for `NCc1noc(-c2c3ccccc3nn2Cc2cccc(Cl)c2)n1`, the Activity in series [1] was determined as 2.08 pmol. In addition, the Occ in series [3] amounted to 94%.
For `CC(=O)Nc1ccc(Cn2nc(-c3nc(CNC(=O)OC(C)(C)C)no3)c3ccccc32)cc1` the same measures were 2.23 pmol and 62%.
Regarding `NCc1noc(-c2c3ccccc3nn2Cc2ccc3c(c2)OCO3)n1`, the Activity in series [1] is 9.11 pmol. In series [3], the Occ is 96%.
Regarding `O=C(O)CCCCN(CCc1ccccc1OCc1ccc(CCc2ccccc2)cc1)Cc1ccc(C(=O)O)cc1`, the outcome in series [2] was Active. Further, in series [4], the result was inactive.
For `CC(C)(C)OC(=O)NCc1noc(-c2nn(Cc3ccc4c(c3)OCO4)c3ccccc23)n1`, in series [1], the Activity is 15.6 pmol. Moreover, the outcome in series [2] was Active. Besides, the Occ in series [3] came to 40%.

Source of the values: ChEMBL document CHEMBL3112547, “Surface plasmon resonance using the catalytic domain of soluble guanylate cyclase allows the detection of enzyme activators” (Bioorg Med Chem Lett, 2014).
